Results taken from paper PMC5186364 (Journal of molecular biology, 2016).
Where two headings read alike, the source gives them in different places.

How the values were obtained:
A3G-mycHis (APOBEC3G) = A3G-mycHis (APOBEC3G) (Homo sapiens, UniProt Q9HC16); experiment: Fluorescence-based ssDNA cytosine deaminase assay with purified A3G-mycHis; format: biochemical; settings: for reproducibility of A3G inhibitory activity (in words): introductory summary of own findings, assay format not stated
Outline: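 Human A3G-mycHis purified by C-terminal His tag from HEK293T cells and diluted in pH 7.4 Tris buffer with Triton and protease inhibitors. Enzyme incubated with 10 pmol 6-FAM/TAMRA ssDNA containing one CCC site. Then UDG treatment for 2 hrs at 37 °C, NaOH cleavage for 30 min, and neutralisation. Fluorescence read at ex 490/em 520 nm. Peptides from 10 mM DMSO stocks; n = 3, mean ± SEM; IC50 from curve fit.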

A3G (APOBEC3G) [1] = settings: biochemical assays, prior studies, ref [14]–[18], cited from earlier work
A3G (APOBEC3G) [2] = experiment: PCR and restriction-based ssDNA deamination assay; format: biochemical, human; settings: 10 nM A3G, 1 nM ssDNA, 37 °C, 30 min, pH 7.0, gel representative of >3 independent experiments

A3G-mycHis (APOBEC3G), sequence (Q9HC16 whole entry): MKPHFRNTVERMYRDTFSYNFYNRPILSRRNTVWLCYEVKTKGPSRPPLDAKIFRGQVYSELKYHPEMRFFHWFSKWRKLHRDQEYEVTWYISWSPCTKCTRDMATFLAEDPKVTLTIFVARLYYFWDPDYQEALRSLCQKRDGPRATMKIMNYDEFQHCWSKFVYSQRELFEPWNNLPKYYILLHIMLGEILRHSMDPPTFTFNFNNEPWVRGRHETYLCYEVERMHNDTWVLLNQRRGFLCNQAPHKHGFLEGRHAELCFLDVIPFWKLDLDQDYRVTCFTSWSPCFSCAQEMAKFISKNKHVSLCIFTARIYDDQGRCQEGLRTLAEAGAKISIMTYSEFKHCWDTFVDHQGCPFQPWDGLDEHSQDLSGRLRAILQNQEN

Substance	specificity of A3G inhibition (in words) (A3G-mycHis (APOBEC3G); conclusion from scrambled and reverse peptide comparison)	reproducibility of A3G inhibitory activity (in words) (A3G-mycHis (APOBEC3G))	published A3G inhibitory activity (in words) (A3G (APOBEC3G) [1]; listed as Vif 105–119)	published A3G inhibitory activity (in words) (A3G (APOBEC3G) [1]; listed as Vif peptide 105–119)	A3G inhibitory effect (in words) (A3G (APOBEC3G) [2])	published A3G inhibitory activity (in words) (A3G (APOBEC3G) [1])	published A3G inhibitory activity (in words) (A3G (APOBEC3G) [1]; listed as Vif peptide 25–39)
H-QLIHLYYFDCFSESA-OH [compound 6044]	non-specific	reproducible A3G inhibitory activity	low micromolar inhibitory activities	sub-micromolar inhibitory activities	–	–	–
H-VKHHMYISGKAKGWF-OH [Vif25–39]	–	did not find significant A3G inhibitory activity	–	–	no inhibitory effect	low micromolar inhibitory activities	sub-micromolar inhibitory activities
